These results are taken from ChEMBL document CHEMBL4765486, “Novel Nonsecosteroidal Vitamin D Receptor Modulator Combined with Gemcitabine Enhances Pancreatic Cancer Therapy through Remodeling of the Tumor Microenvironment” (J Med Chem, 2021).

Active and inactive are the calls of the source. Unless noted, the calls are words filed in the database; no cut-off is given here.

Data set [1] deals with T1, Vitamin D3 receptor (Homo sapiens) (UniProt P11473).
T1 sequence (whole entry): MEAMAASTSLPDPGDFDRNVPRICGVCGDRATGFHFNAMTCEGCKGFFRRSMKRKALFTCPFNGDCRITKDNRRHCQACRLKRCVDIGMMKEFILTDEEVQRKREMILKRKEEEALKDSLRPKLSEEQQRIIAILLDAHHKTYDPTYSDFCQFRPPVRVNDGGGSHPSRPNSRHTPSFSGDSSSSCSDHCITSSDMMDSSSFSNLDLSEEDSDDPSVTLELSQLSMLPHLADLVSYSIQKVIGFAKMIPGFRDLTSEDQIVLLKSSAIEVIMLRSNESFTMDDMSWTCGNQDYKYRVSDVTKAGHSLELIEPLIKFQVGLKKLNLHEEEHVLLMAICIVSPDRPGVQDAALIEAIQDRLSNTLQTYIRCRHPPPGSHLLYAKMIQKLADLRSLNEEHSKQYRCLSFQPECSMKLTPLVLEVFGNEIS
Description: Agonist activity at VDR (unknown origin) expressed in HEK293 cells co-transfected with pGL4.27-SPP3-Luc and CMV-hRXRalpha and pCMX-Renilla plasmids after 24 hrs by dual luciferase reporter gene assay. The note with it: filed as agonist, dose 0.0001-1 µM. It counts as cell-based. A digest of the protocol: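 HEK293 cells in 48-well plates were transfected per well with 40 ng TK-Spp×3-LUC reporter, 20 ng pCMX-Renilla, 30 ng pENTER-CMV-hRXRα and 100 ng pCMX-VDR using Lipofectamine 2000. Compounds were added 8 h post-transfection, and dual-luciferase activity was read 24 h later. Firefly signal was normalised to Renilla. The experiment was run three times.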
Background: In a reporter assay the amount or activity of a reporter protein is the signal.

Data set [2] has as its system DSL-6A/C1. The data set can be described thus: Potentiation of gemcitabine-induced antitumor activity against luciferase-tagged rat DSL-6A/C1 cells and GFP-tagged LTC-14 cells co-inoculated in orthotropic xenograft BALB/c nude mouse model of pancreatic cancer assessed as reduction in tumor volume at 500 ug/kg, ip administered once every 3 days for 12 days coadministered with gemcitabine at 100 mg/kg and measured after 3 days post last dose by IVIS optical imaging analysis. It counts as functional, organism-based. The note with it: dose 500.0 µg/kg, time 12.0 day. In outline: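 DSL-6A/C1-luci and LTC-14-GFP cells were co-inoculated orthotopically into the pancreas of nude mice, n=5 per group. Treatment began 7 days after grafting (methods) or 14 days (text). Gemcitabine 100 mg/kg ip every 3 days, alone or with compound 500 μg/kg or calcipotriol 60 μg/kg in ethanol/polyoxyethylene castor oil/saline (1:1:18), for 12 days. Tumour growth was followed by bioluminescence imaging.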

In data set [3] the test system is LTC-14. The data set can be described thus: Inhibition of rat LTC-14 cells interaction with DSL-6A/C1 cells in conditioned media assessed as inhibition of POSTN protein expression at 0.5 uM measured after 24 hrs by Western blot analysis. It counts as functional, cell-based. In outline: (§1)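 LTC-14 cells were treated for 24 h with DSL-6A/C1 conditioned medium plus compound (0.5 μM). Proteins were separated on 10% SDS-PAGE, transferred to PVDF and probed with rabbit anti-PDGF-A or anti-POSTN, with β-actin as loading reference.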

The test system of data set [4] is LTC-14. Description: Inhibition of rat LTC-14 cells activation assessed as inhibition of PDGFA mRNA expression at 0.5 uM treated under conditioned media of DSL-6A/C1 cells for 24 hrs by q-PCR analysis. It counts as functional, cell-based. In outline:
(§2)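 LTC-14 PSCs were exposed for 24 h to conditioned medium from rat DSL-6A/C1 cancer cells containing compound at 0.5 μM. Pdgfa, Pdgfb, Fgf2, Hgf and Periodin mRNA were quantified by RT-qPCR. Three repeats, mean ± SD versus CM alone.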

For data set [5], the target named is T1, Vitamin D3 receptor (Homo sapiens). The data set can be described thus: Binding affinity to VDR (unknown origin) at 1 uM by fluorescence polarization assay relative to calcipotriol. The note with it: filed as agonist. In outline:
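PolarScreen VDR competitor fluorescence polarization assay with compounds at 1 μM in triplicate. Read-out used 535 nm excitation and 590 nm emission filters.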

The subject of data set [6] is LTC-14. Description: Inhibition of rat LTC-14 cells activation assessed as inhibition of Hgf mRNA expression at 0.5 uM treated under conditioned media of DSL-6A/C1 cells for 24 hrs by q-PCR analysis. It counts as functional, cell-based. In outline:
as §2

A short description of data set [7]: Toxicity in orthotropic xenograft BALB/c nude mouse model of pancreatic cancer co-inoculated with rat DSL-6A/C1-Luc cells and LTC-14-GFP cells assessed as hypercalcemia at 500 ug/kg, ip administered once every 3 days for 12 days coadministered with gemcitabine at 100 mg/kg and measured after 3 days post last dose. It counts as organism-based. The note with it: in vivo, 0.5 mg/kg, 288 h, dose 500 µg/kg, time 12 day. A digest of the protocol: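 Orthotopic DSL-6A/C1-luci/LTC-14-GFP nude mice received gemcitabine 100 mg/kg plus compound 500 μg/kg ip for 12 days. They were sacrificed 3 days after the final dose, and serum was collected for biochemical analysis to assess hypercalcemia.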

Data set [8] has as its system LTC-14. The data set can be described thus: Inhibition of rat LTC-14 cells activation assessed as inhibition of PDGFB mRNA expression at 0.5 uM treated under conditioned media of DSL-6A/C1 cells for 24 hrs by q-PCR analysis. Type of data set: functional, cell-based. In outline:
as §2

For data set [9], the system named is LTC-14. Description: Inhibition of rat LTC-14 cells activation assessed as reduction in ECM deposition resulting in doxorubicin accumulation in PSC spheres pretreated with compounds followed by doxorubicin addition by laser confocal microscopy analysis. Type of data set: functional, cell-based. A digest of the protocol: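 LTC-14 cells were grown in 3D culture to form PSC spheres and treated with compounds. Fluorescent doxorubicin was then added, and its penetration into the spheres was imaged by laser confocal microscopy. Three repeats, versus untreated control.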

In data set [10] the test system is LTC-14. Description: Inhibition of rat LTC-14 cells activation assessed as inhibition of Periodin-mRNA expression at 0.5 uM treated under conditioned media of DSL-6A/C1 cells for 24 hrs by q-PCR analysis. It counts as functional, cell-based. A digest of the protocol:
as §2

The subject of data set [11] is LTC-14. The data set can be described thus: Inhibition of rat LTC-14 cells interaction with DSL-6A/C1 cells in conditioned media assessed as inhibition of PDGF-A protein expression at 0.5 uM measured after 24 hrs by Western blot analysis. It counts as functional, cell-based. A digest of the protocol: as §1
On the technique in general: A western blot detects proteins with antibodies after separation by electrophoresis.

Data set [12] deals with DSL-6A/C1. Description: Potentiation of gemcitabine-induced antitumor activity against luciferase-tagged rat DSL-6A/C1 cells and GFP-tagged LTC-14 cells co-inoculated in orthotropic xenograft BALB/c nude mouse model of pancreatic cancer assessed as inhibition of collagen deposition at 500 ug/kg, ip administered once every 3 days for 12 days coadministered with gemcitabine at 100 mg/kg and measured after 3 days post last dose by Masson staining based assay. Type of data set: functional, organism-based. The note with it: dose 500.0 µg/kg, time 12.0 day. In outline:
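In the same orthotopic co-inoculation model, mice received gemcitabine 100 mg/kg ip every 3 days plus compound 500 μg/kg ip for 12 days. Animals were sacrificed 3 days after the last dose. Pancreatic tumour sections were stained with H&E for tissue structure and with Masson's trichrome for collagen deposition, imaged at ×100.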

Data set [13] has as its system LTC-14. Description: Inhibition of rat LTC-14 cells activation assessed as inhibition of Fgf mRNA expression at 0.5 uM treated under conditioned media of DSL-6A/C1 cells for 24 hrs by q-PCR analysis. It counts as functional, cell-based. A digest of the protocol:
as §2

Data set [14] concerns LTC-14. Description: Inhibition of rat LTC-14 cells activation assessed decrease in TGF-beta1 induced Acta2 mRNA expression at 0.5 uM incubated for 24 hrs by q-PCR analysis. Type of data set: functional, cell-based. A digest of the protocol:
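Immortalized rat PSC line LTC-14, about 1×10^5 cells per well, was grown 24 h at 37 °C in 5% CO2. Cells then received compound (0.5 μM) plus TGF-β1 for 24 h; TGF-β1 is stated as 0.5 ng/mL in the text and 5 ng/mL in the methods. Col1a1 and Acta2 mRNA were measured by RT-qPCR. Mean ± SD versus TGF-β1 alone.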

`CCn1cc(C(CC)(CC)c2ccc(OCC(C)O)c(C)c2)cc1C(=O)NCCN1CCN(C)CC1` (centres undefined): the values for the Activity result in data set [1] and in [7] were “Dose-dependent effect” and “Non-Toxic”, respectively. The TGI entry in the data set on DSL-6A/C1 [2] is “Active”. The inhibition result with LTC-14 [3], in the data set on LTC-14 [4], in the data set on LTC-14 [6], with LTC-14 [8], with LTC-14 [9] and in the data set on LTC-14 [10] was “Active” in each case. For the same compound, the inhibition entry with LTC-14 [11], in the data set on LTC-14 [13] and in the data set on LTC-14 [14] was “Active” each time. Besides, the RBA in [5] is 89%. In the data set on DSL-6A/C1 [12], the outcome was Active.
